# Measured values taken from ChEMBL document CHEMBL2321678, “Incorporation of non-natural amino acids improves cell permeability and potency of specific inhibitors of proteasome trypsin-like sites” (J Med Chem, 2013).
# The source made the active and inactive calls. The rule behind the calls is not given here.
# Tests used:
# [1] = tested on: NCI-H929; assay: Inhibition of cathepsin in human NCI-H929 cells assessed as hydrolysis of Z-FR-amc fluorogenic substrate after 6 hrs; type: cell-based
# Summary of the method: (§1)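 NCI-H929 cells treated 6 h, washed and permeabilized on ice with 0.05% digitonin in Tris pH 7.5 sucrose buffer. Cytosol removed by centrifugation, then the pellet lysed in Bis-Tris pH 5.5/CHAPS buffer. Protein-normalized extract added to 40 µM Z-FR-amc in phosphate pH 6.0, EDTA, DTT. Fluorescence read continuously for 30 min; rate from slopes.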
# [2] = Inhibition of trypsin-like activity of rabbit 26s proteasome beta 2 subunit assessed as hydrolysis of Ac-RLR-amc fluorogenic substrate preincubated for 30 mins followed by substrate addition measured for 30 mins by fluorescence plate reader analysis; design: species or system Oryctolagus cuniculus
# Summary of the method: (§2)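 Purified rabbit-muscle 26S proteasome (final 3 µg/mL) preincubated 30 min with a range of inhibitor concentrations. Slopes expressed as % of mock; IC50 by four-parameter least-squares fit.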
# [3] = Inhibition of caspase-like activity of rabbit 26s proteasome beta 1 subunit assessed as hydrolysis of Acn-LPnLD-amc fluorogenic substrate preincubated for 30 mins followed by substrate addition measured for 30 mins by fluorescence plate reader analysis; design: species or system Oryctolagus cuniculus; summary of the method: as §2
# [4] = tested on: RPMI-8226; assay: Sensitization of human RPMI8226 cells to Carfilzomib assessed as cell viability at 27 uM after 47 hrs; type: functional, cell-based
# [5] = tested on: RPMI-8226; assay: Sensitization of human RPMI8226 cells to Carfilzomib assessed as cell viability at 1 uM after 47 hrs; type: functional, cell-based
# [6] = tested on: RPMI-8226; assay: Sensitization of human RPMI8226 cells to Bortezomib assessed as cell viability at 1 uM after 47 hrs; type: functional, cell-based
# Summary of the method: (§3)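 RPMI-8226 grown in RPMI-1640 with 10% FBS, penicillin, streptomycin and plasmocin, 5% CO2. For sensitization, cells exposed to bortezomib for 1 h, then 47 h with the trypsin-site inhibitor (1 µM). Viability by Alamar Blue dye conversion; mean ± SEM of three biological replicates.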
# [7] = tested on: RPMI-8226; assay: Cytotoxicity against human RPMI8226 cells; type: functional, cell-based; summary of the method: as §3
# [8] = tested on: Saccharomyces cerevisiae; assay: Inhibition of caspase-like activity of yeast 20s proteasome beta 1 subunit assessed as hydrolysis of […] fluorogenic substrate at 200 uM after 15 mins by fluorescence spectrophotometry
# Summary of the method: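 Yeast 20S core particle (0.10 nM) preincubated 15 min with inhibitor, which stays present during the assay. Substrate ZLLE-amc for caspase-like sites, 250 µM, in 20 mM Tris, 0.01% SDS, pH 7.5. Hydrolysis monitored for 1 h at room temperature (ex 360/em 460 nm).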
# [9] = tested on: NCI-H929; assay: Partial inhibition of cathepsin in human NCI-H929 cells assessed as hydrolysis of Z-FR-amc fluorogenic substrate after 6 hrs; type: cell-based; summary of the method: as §1
# [10] = molecular target: T1, Proteasome Macropain subunit MB1 (Homo sapiens) (UniProt P28074); assay: Inhibition of chymotrypsin-like activity of proteasome beta 5 subunit in HEK-293T cell lysates after 1 hr by SDS-PAGE analysis
# T1 sequence (whole entry): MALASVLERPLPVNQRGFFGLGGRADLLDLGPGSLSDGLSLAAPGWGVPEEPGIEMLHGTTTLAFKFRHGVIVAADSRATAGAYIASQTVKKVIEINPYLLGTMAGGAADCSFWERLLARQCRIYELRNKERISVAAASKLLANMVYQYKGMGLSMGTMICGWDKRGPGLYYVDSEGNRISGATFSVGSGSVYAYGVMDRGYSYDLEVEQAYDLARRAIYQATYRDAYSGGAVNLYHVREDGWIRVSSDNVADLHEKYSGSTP
# Summary of the method: (§4)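 Then 1 h at 37 °C with BODIPY-TMR-Ahx3L3-vs or BODIPY-TMR-epoxomicin (0.5 µM). Samples run on 12.5% SDS-PAGE; β2/β5 band fluorescence taken relative to mock. Three independent experiments; IC50 fitted.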
# [11] = molecular target: Proteasome Macropain subunit (Homo sapiens) (UniProt P49721); assay: Inhibition of trypsin-like activity of proteasome beta 2 subunit in HEK-293T cell lysates after 1 hr by SDS-PAGE analysis; summary of the method: as §4
# [12] = tested on: RPMI-8226; assay: Potentiation of NC-022-induced sensitization of human RPMI8226 cells to Carfilzomib assessed as cell viability at 10 uM after 48 hrs; type: functional, cell-based
# [13] = tested on: RPMI-8226; assay: Sensitization of human RPMI8226 cells to Carfilzomib assessed as cell viability at 10 uM after 48 hrs; type: functional, cell-based
# [14] = species on record: Oryctolagus cuniculus; assay: Selectivity ratio of IC50 for chymotrypsin-like activity of rabbit 26s proteasome beta 5 subunit to IC50 for trypsin-like activity of rabbit 26s proteasome beta 2 subunit
# Summary of the method: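 Purified rabbit-muscle 26S proteasome (final 3 µg/mL) preincubated 30 min with a range of inhibitor concentrations. […] Amc release read continuously for 30 min (ex 380/em 460 nm). Slopes expressed as % of mock; IC50 by four-parameter least-squares fit.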
# [15] = Inhibition of chymotrypsin-like activity of rabbit 26s proteasome beta 5 subunit assessed as hydrolysis of Suc-LLVY-amc fluorogenic substrate preincubated for 30 mins followed by substrate addition measured for 30 mins by fluorescence plate reader analysis; design: species or system Oryctolagus cuniculus; summary of the method: as §2
# [16] = species on record: Homo sapiens; assay: Selectivity ratio of IC50 for chymotrypsin-like activity of human proteasome beta 5 subunit to IC50 for trypsin-like activity of human proteasome beta 2 subunit
# [17] = molecular target: T2, Proteasome Macropain subunit MB1 (Homo sapiens, UniProt P28074); assay: Inhibition of chymotrypsin-like activity of proteasome beta 5 subunit in HEK-293T cell lysates using BODIPY-BODIPY-TMR-epoxomicin as probe after 1 hr by SDS-PAGE analysis
# T2 sequence (P28074 whole entry): T1 sequence (whole entry)
# Summary of the method: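 Then 1 h at 37 °C with BODIPY-TMR-Ahx3L3-vs or BODIPY-TMR-epoxomicin (0.5 µM). Three independent experiments; IC50 fitted.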
# Chain of Proteasome Macropain subunit (Homo sapiens) (P49721 whole entry): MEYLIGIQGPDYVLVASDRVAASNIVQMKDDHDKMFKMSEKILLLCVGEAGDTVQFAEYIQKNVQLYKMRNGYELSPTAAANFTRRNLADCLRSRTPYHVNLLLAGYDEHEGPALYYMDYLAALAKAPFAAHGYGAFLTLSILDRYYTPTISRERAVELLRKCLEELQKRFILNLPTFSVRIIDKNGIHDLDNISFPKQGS
SMILES,IC50 [2],IC50 [3],Ratio IC50 [14],IC50 [15],Ratio IC50 [16],IC50 [17],further results
CC(C)C[C@H](NC(=O)[C@H](Cc1ccncc1)NC(=O)[C@H](Cc1ccccc1)N=[N+]=[N-])C(=O)N[C@H](/C=C/S(C)(=O)=O)Cc1ccc(CN)cc1,0.012 µM,30 µM,,,,,inhibition [1]: Active
CC(C)C[C@H](NC(=O)[C@H](Cc1ccccc1)N=[N+]=[N-])C(=O)N[C@@H](CC(C)C)C(=O)N[C@H](/C=C/S(C)(=O)=O)Cc1ccc(CN)cc1,,,,,,,Activity [4]: Active; Activity [5]: Active; Activity [6]: Active; Activity [7]: inactive; inhibition [8]: inactive; inhibition [9]: Active
CC1=CC(C)=[N+]2C1=C(CCCCc1cn([C@@H](Cc3ccccc3)C(=O)N[C@@H](CC(C)C)C(=O)N[C@@H](CC(C)C)C(=O)N[C@H](/C=C/S(C)(=O)=O)Cc3ccc(CN)cc3)nn1)c1c(C)cc(C)n1[B-]2(F)F,,,,,,,inhibition [10]: Active; inhibition [11]: Active
CCOC(=O)[C@H]1O[C@@H]1C(=O)N[C@@H](CC(C)C)C(=O)NCCC(C)C,,,,,,,Activity [12]: inactive; Activity [13]: inactive
CC(C)C[C@@H](/C=C/S(C)(=O)=O)NC(=O)[C@H](CC(C)C)NC(=O)[C@H](Cc1ccc(CN)cc1)NC(=O)[C@H](Cc1ccccc1)N=[N+]=[N-],0.18 µM,,0.057,0.01 µM,2.5,0.48 µM,
CC(C)C[C@H](NC(=O)[C@H](Cc1ccccc1)N=[N+]=[N-])C(=O)N[C@@H](CC(C)C)C(=O)N[C@H](/C=C/S(C)(=O)=O)Cc1ccc(N)cc1,0.11 µM,23 µM,0.36,0.04 µM,0.73,1.1 µM,
CC(C)C[C@H](NC(=O)[C@H](Cc1ccc(CN)cc1)NC(=O)[C@H](Cc1ccccc1)N=[N+]=[N-])C(=O)N[C@H](/C=C/S(C)(=O)=O)Cc1ccncc1,0.045 µM,> 30 µM,9.1,0.41 µM,6.5,2.4 µM,
CC(=O)N[C@@H](CC(C)C)C(=O)N[C@@H](CC(C)C)C(=O)N[C@@H](CCCNC(=N)N)C(=O)[C@@]1(C)CO1,1 µM,> 30 µM,,> 30 µM,,,
CC(C)C[C@H](NC(=O)[C@H](Cc1ccccc1)N=[N+]=[N-])C(=O)N[C@@H](CC(C)C)C(=O)N[C@@H](Cc1ccc(N)cc1)C(=O)[C@@]1(C)CO1,1.8 µM,> 30 µM,0.0056,0.01 µM,,,
CC(C)C[C@H](NC(=O)[C@H](Cc1ccc(CN)cc1)NC(=O)[C@H](Cc1ccccc1)N=[N+]=[N-])C(=O)N[C@H](/C=C/S(C)(=O)=O)Cc1ccc(CN)cc1,0.0066 µM,,,8.9 µM,,,inhibition [1]: Active
CC(C)C[C@H](NC(=O)[C@H](Cc1ccc(N)cc1)NC(=O)[C@H](Cc1ccccc1)N=[N+]=[N-])C(=O)N[C@H](/C=C/S(C)(=O)=O)Cc1ccc(CN)cc1,0.03 µM,30 µM,,3.4 µM,,,inhibition [9]: Active
CC(C)C[C@H](NC(=O)[C@H](Cc1ccc(CN)cc1)NC(=O)[C@H](Cc1ccccc1)N=[N+]=[N-])C(=O)N[C@H](/C=C/S(C)(=O)=O)Cc1ccc(N)cc1,0.0063 µM,> 30 µM,59,0.19 µM,6.3,0.63 µM,
CC(C)C[C@H](NC(=O)[C@H](Cc1ccccc1)N=[N+]=[N-])C(=O)N[C@@H](CC(C)C)C(=O)N[C@H](/C=C/S(C)(=O)=O)CCCCN,0.74 µM,> 30 µM,,22 µM,,,
CC(C)C[C@H](NC(=O)[C@H](Cc1ccccc1)N=[N+]=[N-])C(=O)N[C@@H](CC(C)C)C(=O)N[C@@H](Cc1ccc(CN)cc1)C(=O)[C@@]1(C)CO1,0.25 µM,11 µM,,2.7 µM,,,
CC(C)C[C@H](NC(=O)[C@H](Cc1ccccc1)N=[N+]=[N-])C(=O)N[C@@H](CC(C)C)C(=O)N[C@H](/C=C/S(C)(=O)=O)Cc1ccncc1,0.42 µM,> 30 µM,,< 0.1 µM,,1.5 µM,
Cc1c(O)cccc1C(=O)N[C@H](C(=O)N[C@@H](CO)C(=O)N[C@H](/C=C/S(C)(=O)=O)Cc1ccc(N)cc1)C(C)C,> 30 µM,> 30 µM,< 0.0067,0.2 µM,,,
CC(C)C[C@H](NC(=O)[C@H](Cc1ccccc1)NC(=O)[C@H](Cc1ccccc1)N=[N+]=[N-])C(=O)N[C@H](/C=C/S(C)(=O)=O)Cc1ccccc1,> 30 µM,> 30 µM,,1 µM,0.04,0.11 µM,
CC1=CC(C)=[N+]2C1=C(CCCCc1cn([C@@H](Cc3ccccc3)C(=O)N[C@@H](Cc3ccc(CN)cc3)C(=O)N[C@@H](CC(C)C)C(=O)N[C@H](/C=C/S(C)(=O)=O)Cc3ccc(CN)cc3)nn1)c1c(C)cc(C)n1[B-]2(F)F,,,,,,,inhibition [11]: inactive
CC(C)C[C@@H](/C=C/S(C)(=O)=O)NC(=O)[C@H](CC(C)C)NC(=O)[C@H](Cc1ccncc1)NC(=O)[C@H](Cc1ccccc1)N=[N+]=[N-],24 µM,> 30 µM,0.00021,0.005 µM,0.029,0.16 µM,
CC(=O)N[C@@H](CCCNC(=N)N)C(=O)N[C@@H](CC(C)C)C(=O)N[C@@H](CCCNC(=N)N)C(=O)[C@@]1(C)CO1,0.08 µM,> 30 µM,,> 30 µM,,,
CC(C)C[C@@H](/C=C/S(C)(=O)=O)NC(=O)[C@H](CC(C)C)NC(=O)[C@H](Cc1ccc(N)cc1)NC(=O)[C@H](Cc1ccccc1)N=[N+]=[N-],24 µM,> 30 µM,,< 0.004 µM,0.034,0.093 µM,
